Results published in ChEMBL document CHEMBL1130287, “Potent and selective non-benzodioxole-containing endothelin-A receptor antagonists” (J Med Chem, 1997).

Legend:
[1] = biological target: T1, Endothelin-1 receptor (Rattus norvegicus, UniProt P26684); assay: Binding affinity towards endothelin A receptor in prolactin secreting rat pituitary cells using [125I]ET1 as radioligand.; format: cell-based, Pituitary gland cell
T1 sequence (P26684 whole entry): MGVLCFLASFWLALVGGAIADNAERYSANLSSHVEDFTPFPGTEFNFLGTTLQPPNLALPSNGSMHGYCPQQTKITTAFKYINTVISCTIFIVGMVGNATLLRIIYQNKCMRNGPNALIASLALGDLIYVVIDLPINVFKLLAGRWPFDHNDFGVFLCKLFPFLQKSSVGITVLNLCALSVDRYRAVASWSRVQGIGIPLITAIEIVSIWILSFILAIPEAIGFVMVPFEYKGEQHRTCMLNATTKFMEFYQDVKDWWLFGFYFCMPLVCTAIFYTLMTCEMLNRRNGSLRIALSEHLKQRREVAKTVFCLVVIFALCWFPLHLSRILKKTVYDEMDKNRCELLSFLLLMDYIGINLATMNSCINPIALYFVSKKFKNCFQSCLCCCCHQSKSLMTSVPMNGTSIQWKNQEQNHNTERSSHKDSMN
Procedure, shortened: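 Membranes from rat MMQ pituitary cells (predominantly ETA), kept at 4 °C and stored in Tris/NaCl/MgCl2 buffer pH 7.4 with protease inhibitors. Bound ligand separated by vacuum filtration on glass fiber. Nonspecific binding defined with 1 μM ET-1.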

[2] = biological target: T2, Endothelin receptor type B (Sus scrofa, UniProt P35463); assay: Binding affinity towards endothelin B receptor in porcine cerebellar tissue using [125I]-ET-1 as radioligand.
T2 sequence (P35463 whole entry): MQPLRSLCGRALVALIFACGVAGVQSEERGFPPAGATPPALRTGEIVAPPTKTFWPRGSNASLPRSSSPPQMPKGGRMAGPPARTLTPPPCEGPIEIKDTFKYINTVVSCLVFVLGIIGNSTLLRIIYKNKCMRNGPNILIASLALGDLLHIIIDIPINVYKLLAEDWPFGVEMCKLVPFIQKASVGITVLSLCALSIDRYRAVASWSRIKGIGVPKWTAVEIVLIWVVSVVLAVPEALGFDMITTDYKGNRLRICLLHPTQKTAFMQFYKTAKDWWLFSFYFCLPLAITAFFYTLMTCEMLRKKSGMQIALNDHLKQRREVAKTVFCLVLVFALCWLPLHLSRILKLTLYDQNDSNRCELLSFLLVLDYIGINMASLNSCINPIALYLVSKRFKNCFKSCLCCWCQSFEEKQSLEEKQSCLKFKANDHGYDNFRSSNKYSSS
Procedure, shortened: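 Membranes from porcine cerebellar tissue (ETB), kept at 4 °C and stored in Tris/NaCl/MgCl2 buffer pH 7.4 with protease inhibitors. Bound and free separated by glass-fiber filtration. Nonspecific binding measured with 1 μM ET-1.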

[3] = Oral bioavailability in rat; format: ADME, organism-based; conditions: in vivo
Procedure, shortened: (§1)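 Male Sprague–Dawley rats, n = 4 per group. Vehicle: ethanol:propylene glycol:D5W (20:30:50) with 1 mol equiv NaOH. Dosing: 5 mg/kg iv jugular bolus, or 10 mg/kg oral gavage. Tail-vein plasma sampled 0.1 (iv only) to 12 h and analyzed by HPLC after extraction. Trapezoidal AUC extrapolated to infinity. F from dose-corrected oral versus iv AUC.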

[4] = Area under curve was determined in carotid blood of rat when administered intraduodenally; design: concentration or dose not given beside the values
[5] = Maximum concentration of compound in plasma administered orally to rats; format: ADME, organism-based; design: route oral; conditions: rat, po; procedure, shortened: as §1
[6] = Area under curve was determined in portal blood of rat when administered intradermally; format: ADME, organism-based; design: concentration or dose not given beside the values; conditions: in the assay text read “intraduodenally” for “intradermally”
Procedure, shortened: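 Male Sprague–Dawley rats (~225 g), fasted overnight and anesthetized with inactin (100 mg/kg ip). Pylorus ligated; carotid and portal vein catheterized. Intraduodenal dose 10 mg/kg at t = 0. Portal blood drawn at 10, 30 and 60 min; drug measured by HPLC-UV at 226 nm against plasma standards (0.01–50 μg/mL). AUC calculated by trapezoidal rule.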

[7] = Time taken to decrease the plasma concentration to half of the maximum concentration when compound was administered intravenously in rats; format: ADME, organism-based; conditions: rat, iv; procedure, shortened: as §1

Row | IC50 [1] | IC50 [2] | bioavailability [3] | AUC [4] | Cmax [5] | AUC [6] | half-life [7] | Structure (SMILES)
1 |  | > 100000 nM |  |  |  |  |  | CCCN(C)C(=O)CN1C[C@H](c2ccccc2)[C@@H](C(=O)O)[C@@H]1c1ccc(OC)cc1
2 | 258 nM | 13000 nM |  |  |  |  |  | CCCN(C)C(=O)CN1C[C@H](c2ccc3ccoc3c2)[C@@H](C(=O)O)[C@@H]1c1ccc(OC)cc1
3 | 310 nM | 11000 nM |  |  |  |  |  | CCCN(C)C(=O)CN1C[C@H](c2ccc3c(c2)CCC3)[C@@H](C(=O)O)[C@@H]1c1ccc(OC)cc1
4 | 5100 nM | 35000 nM |  |  |  |  |  | CCCN(C)C(=O)CN1C[C@H](c2ccc3cc[nH]c3c2)[C@@H](C(=O)O)[C@@H]1c1ccc(OC)cc1
5 | 2300 nM | 32000 nM |  |  |  |  |  | CCCN(C)C(=O)CN1C[C@H](c2cccc3ccccc23)[C@@H](C(=O)O)[C@@H]1c1ccc(OC)cc1
6 | 137 nM | 6400 nM |  |  |  |  |  | CCCN(C)C(=O)CN1C[C@H](c2ccc3c(c2)OCC3)[C@@H](C(=O)O)[C@@H]1c1ccc(OC)cc1
7 | 2300 nM | 25000 nM |  |  |  |  |  | CCCN(C)C(=O)CN1C[C@H](c2ccc3ccccc3c2)[C@@H](C(=O)O)[C@@H]1c1ccc(OC)cc1
8 | 3.7 nM | 48000 nM |  |  |  |  |  | CCCCN(CCCC)C(=O)CN1C[C@H](c2ccc(OC)cc2OC)[C@@H](C(=O)O)[C@@H]1c1ccc(OC)cc1
9 | 1.3 nM | 4100 nM |  |  |  |  |  | CCCCN(CCCC)C(=O)CN1C[C@H](c2ccc(OC)cc2)[C@@H](C(=O)O)[C@@H]1c1ccc(OC)cc1
10 | 310 nM | 35000 nM |  |  |  |  |  | CCCN(C)C(=O)CN1C[C@H](c2ccc(F)c(F)c2)[C@@H](C(=O)O)[C@@H]1c1ccc(OC)cc1
11 | 176 nM | 16000 nM |  |  |  |  |  | CCCN(C)C(=O)CN1C[C@H](c2ccc(OC)cc2)[C@@H](C(=O)O)[C@@H]1c1ccc(OC)cc1
12 | 130 nM | 19000 nM |  |  |  |  |  | CCCN(C)C(=O)CN1C[C@H](c2ccc3c(c2)CCO3)[C@@H](C(=O)O)[C@@H]1c1ccc(OC)cc1
13 | 730 nM | 31000 nM |  |  |  |  |  | CCCN(C)C(=O)CN1C[C@H](c2ccc(OC)c(OC)c2)[C@@H](C(=O)O)[C@@H]1c1ccc(OC)cc1
14 | 407 nM | 72000 nM |  |  |  |  |  | CCCN(C)C(=O)CN1C[C@H](c2ccc(OC)cc2OC)[C@@H](C(=O)O)[C@@H]1c1ccc(OC)cc1
15 | 130 nM | 35000 nM |  |  |  |  |  | CCCN(C)C(=O)CN1C[C@H](c2ccc3c(c2)OCCO3)[C@@H](C(=O)O)[C@@H]1c1ccc(OC)cc1
16 | 1700 nM |  |  |  |  |  |  | CCCN(C)C(=O)CN1C[C@H](c2cccc(OC)c2)[C@@H](C(=O)O)[C@@H]1c1ccc(OC)cc1
17 |  | 34000 nM |  |  |  |  |  | CCCN(C)C(=O)CN1C[C@H](c2cccc3occc23)[C@@H](C(=O)O)[C@@H]1c1ccc(OC)cc1

Second part, the compound before the results:

Row | Structure (SMILES) | IC50 [1] | IC50 [2] | bioavailability [3] | AUC [4] | Cmax [5] | AUC [6] | half-life [7]
18 | CCCCN(CCCC)C(=O)CN1C[C@H](c2ccc3c(c2)CCC3)[C@@H](C(=O)O)[C@@H]1c1ccc(OC)cc1 | 1.5 nM |  |  |  |  |  | 
19 | CCCCN(CCCC)C(=O)CN1C[C@H](c2ccc(F)c(F)c2)[C@@H](C(=O)O)[C@@H]1c1ccc(OC)cc1 | 1.5 nM | 17000 nM |  |  |  |  | 
20 | CCCCN(CCCC)C(=O)CN1C[C@H](c2cccc(F)c2)[C@@H](C(=O)O)[C@@H]1c1ccc(OC)cc1 | 5 nM | 16000 nM |  |  |  |  | 
21 | CCCCN(CCCC)C(=O)CN1C[C@H](c2ccc3c(c2)OCCO3)[C@@H](C(=O)O)[C@@H]1c1ccc(OC)cc1 | 0.8 nM |  |  |  |  |  | 
22 | CCCCN(CCCC)C(=O)CN1C[C@H](c2ccc(F)cc2)[C@@H](C(=O)O)[C@@H]1c1ccc(OC)cc1 | 14 nM | 77000 nM |  |  |  |  | 
23 | CCCCN(CCCC)C(=O)CN1C[C@H](c2ccc3ccoc3c2)[C@@H](C(=O)O)[C@@H]1c1ccc(OC)cc1 | 0.7 nM | 5000 nM | 38% | 6170 ng·h/mL | 4700 ng/mL | 9000 ng·h/mL | 4.7 h
24 | CCCCN(CCCC)C(=O)CN1C[C@H](c2ccc3occc3c2)[C@@H](C(=O)O)[C@@H]1c1ccc(OC)cc1 | 0.5 nM | 5100 nM | 39% | 2330 ng·h/mL | 1600 ng/mL | 4000 ng·h/mL | 3.2 h
25 | CCCCN(CCCC)C(=O)CN1C[C@H](c2cccnc2)[C@@H](C(=O)O)[C@@H]1c1ccc(OC)cc1 | 930 nM | > 100000 nM |  |  |  |  | 
26 | CCCCN(CCCC)C(=O)CN1C[C@H](c2ccc3c(c2)CCO3)[C@@H](C(=O)O)[C@@H]1c1ccc(OC)cc1 | 0.6 nM | 2600 nM | 33% | 3000 ng·h/mL | 1500 ng/mL | 8830 ng·h/mL | 1.1 h
27 | CCCCN(CCCC)C(=O)CN1C[C@H](c2ccc3c(c2)OCO3)[C@@H](C(=O)O)[C@@H]1c1ccc(OC)cc1 |  |  | 68% | 5830 ng·h/mL | 3200 ng/mL | 10700 ng·h/mL | 3.5 h
28 | CCCCN(CCCC)C(=O)CN1C[C@H](c2ccc3c(c2)OCC3)[C@@H](C(=O)O)[C@@H]1c1ccc(OC)cc1 | 1 nM | 960 nM | 68% | 6170 ng·h/mL | 4000 ng/mL | 12200 ng·h/mL | 4.7 h
29 | CCCCN(CCCC)C(=O)CN1C[C@H](c2cccc3occc23)[C@@H](C(=O)O)[C@@H]1c1ccc(OC)cc1 | 2 nM | 11000 nM |  |  |  |  | 
